The values that follow come from ChEMBL document CHEMBL1150815, “Blepharocalyxins C--E, three new dimeric diarylheptanoids, and related compounds from the seeds of Alpinia blepharocalyx” (2001).

The subject of one assay is HT-1080. Kind of assay: Antiproliferative activity against human HT1080 cells by MTT assay. Format: functional. The settings on record: read-out: ED50 (the source's name). In a few lines: (§1)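 Cells grown in medium with 10% fetal calf serum, 0.1% sodium bicarbonate and 2 mM glutamine. Viability with and without agents measured by MTT assay. 5-Fluorouracil served as positive control. Activity expressed as ED50 in µM.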
(In general: Tetrazolium dyes change colour on reduction, which living cells bring about.)

A short description of assay [1]: Antiproliferative activity against mouse Colon 26-L5 cells by MTT assay. The assay is classed as functional. The settings on record: read-out: ED50 (the source's name). In a few lines:
as §1

Turning to `Oc1ccc(CC[C@H]2CC=C[C@@H](c3ccc(O)cc3)O2)cc1`, the EC50 is 79.4 µM with HT-1080 and greater than 100 µM in assay [1].

As for `Oc1ccc(CC[C@H]2CC=C[C@H](c3ccc(O)cc3)O2)cc1`, the EC50 in the assay on HT-1080 was found to be 45.3 µM; in assay [1] it was 71.2 µM.

Take `Oc1ccc(CC[C@H]2C[C@H](O)[C@H](O)[C@@H](c3ccc(O)cc3)O2)cc1`: the EC50 is greater than 100 µM in the assay with HT-1080 and 44.2 µM in assay [1].

Consider `Oc1ccc(CC[C@H]2CC(O)C(O)[C@@H](c3ccc(O)cc3)O2)cc1` (mixture of isomers), for which the EC50 in the assay with HT-1080 is 83.7 µM; in assay [1], 49.4 µM.

For `Oc1ccc(/C=C/[C@H](C[C@@H](O)CCc2ccc(O)cc2)[C@@H]2[C@@H](c3ccc(O)cc3)O[C@@H](CCc3ccc(O)cc3)C[C@@H]2O)cc1` [BLEPHAROCALYXIN C], the results for the EC50 (in the assay on HT-1080; in assay [1]) were 54.3 µM and 29.6 µM, respectively.

Turning to `Oc1ccc(/C=C/[C@@H]2C[C@H](CCc3ccc(O)cc3)O[C@@H]3C[C@H](CCc4ccc(O)cc4)O[C@H](c4ccc(O)cc4)[C@@H]23)cc1` [BLEPHAROCALYXIN D], the values for the EC50 (in the assay on HT-1080; in assay [1]) were 25.7 µM and 3.61 µM, respectively.

In the case of `COc1cc(O)c([C@@H]2C[C@H](CCc3ccc(O)cc3)O[C@H](c3ccc(O)cc3)[C@H]2[C@H](/C=C/C[C@@H](O)CCc2ccc(O)cc2)c2ccc(O)cc2)c(O)c1C(=O)/C=C/c1ccc(O)cc1` [BLEPHAROCALYXIN E], the EC50 in the assay on HT-1080 is 9.02 µM; in assay [1], 32.2 µM.

Turning to `O=c1[nH]cc(F)c(=O)[nH]1` [FLUOROURACIL], the EC50 was 8 µM in the assay on HT-1080 and 0.53 µM in assay [1].
